Active and inactive are the calls of the source. No cut-off for these calls is given here.
Experiments:
[1] = molecular target: T1, BAG family molecular chaperone regulator 3 (Homo sapiens, UniProt O95817); assay: Binding affinity to CM4 sensorchip immobilized C-terminal His tagged human BAG3 transfected in HEK293T cells assessed as binding capacity at 50 uM by SPR analysis
In short: (§1)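 SPR screen on BAG3-His amine-coupled to a CM4 chip at 60 µg/mL in pH 2.8 acetate. Compound at 50 µM in PBS with 5% DMSO and 0.05% P20 was injected for 90 s at 30 µL/min, then washed. Chip regenerated with 10 mM glycine pH 3. Bound RU read at equilibrium against a void flow cell; 3–10 repeats, mean ± SEM.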

[2] = molecular target: T1, BAG family molecular chaperone regulator 3; assay: Binding affinity to CM4 sensorchip immobilized glycosylated C-terminal His tagged human BAG3 transfected in HEK293T cells assessed as dissociation constant by SPR analysis
In short: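 SPR single-cycle kinetics on CM4-immobilized HEK-293T-expressed BAG3-His. Increasing compound concentrations in PBS with 5% DMSO and 0.05% P20 were injected at 30 µL/min without regeneration between injections, with blank subtraction. Kd from steady-state analysis, reported as mean ± SEM and compared by Student t-test.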

HD-MB03 = assay: Antiproliferative activity against human HD-MB03 cells assessed as cell growth inhibition incubated for 72 hrs by resazurin dye based analysis; assay type: functional
In short: (§2)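 Cells seeded at 2000/well, treated 24 h later with compounds in a 6-point 2-fold dose series, duplicate wells, two independent experiments. After 72 h, resazurin was added at 44 µM final for 3 h at 37 °C and fluorescence was read at 590 nm. Viability was normalized to 1 µM bortezomib (positive) and 0.5% DMSO (negative) controls. GI50 is the mean ± SEM of dose-response curves.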

RS4-11 = assay: Antiproliferative activity against human RS4-11 cells assessed as cell growth inhibition incubated for 72 hrs by resazurin dye based analysis; assay type: functional; in short: as §2
A549 = assay: Antiproliferative activity against human A549 cells assessed as cell growth inhibition incubated for 72 hrs by resazurin dye based analysis; assay type: functional; in short: as §2
[3] = molecular target: T1, BAG family molecular chaperone regulator 3; assay: Binding affinity to C-terminal His tagged human BAG3 transfected in HEK293T cells assessed as intermolecular nuclear overhauser effect mediated protein magnetization at 125 uM by waterLOGSY experiment; assay type: cell-based
In short: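 Ligand-observed NMR in 50 mM sodium phosphate pH 7.8, 150 mM NaCl, 0.04% NaN3, 1.3% DMSO-d6, 5% D2O. Compound at 125 µM with 5 µM BAG3-His (HEK-293T expressed, purified by IMAC and SEC), each also run without protein. WaterLOGSY used 240 scans, 1.5 s mixing and water inversion at 4.7 ppm. STD used 256 scans with protein saturation at 0.4 ppm.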

[4] = Cytotoxicity against resting human PBMC cells assessed as cell growth inhibition incubated for 72 hrs by MTT assay; assay type: toxicity, cell-based
[5] = Cytotoxicity against PHA stimulated human PBMC cells assessed as cell growth inhibition incubated for 72 hrs by MTT assay; assay type: toxicity, cell-based
[6] = molecular target: T1, BAG family molecular chaperone regulator 3; assay: Binding affinity to CM4 sensorchip immobilized C-terminal His tagged human BAG3 transfected in HEK293T cells at 50 uM by SPR analysis; in short: as §1

T1 sequence (O95817 whole entry): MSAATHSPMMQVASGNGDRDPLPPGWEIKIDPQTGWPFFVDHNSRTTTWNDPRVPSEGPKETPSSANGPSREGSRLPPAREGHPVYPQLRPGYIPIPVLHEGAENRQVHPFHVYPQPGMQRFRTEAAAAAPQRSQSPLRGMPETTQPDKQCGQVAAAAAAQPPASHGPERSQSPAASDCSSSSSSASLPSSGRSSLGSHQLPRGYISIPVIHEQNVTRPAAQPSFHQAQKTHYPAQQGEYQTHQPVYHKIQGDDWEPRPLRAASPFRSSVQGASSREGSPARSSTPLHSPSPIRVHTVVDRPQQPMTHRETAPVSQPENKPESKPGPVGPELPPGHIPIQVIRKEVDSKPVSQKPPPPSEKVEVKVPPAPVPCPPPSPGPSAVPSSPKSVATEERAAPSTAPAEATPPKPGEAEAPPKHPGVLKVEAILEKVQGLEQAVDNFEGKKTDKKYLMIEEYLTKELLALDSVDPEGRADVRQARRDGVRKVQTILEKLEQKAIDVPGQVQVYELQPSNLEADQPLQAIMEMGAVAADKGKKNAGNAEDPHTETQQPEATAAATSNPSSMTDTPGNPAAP

SMILES | Activity [1] | Kd [2] | GI50 (HD-MB03) | GI50 (RS4-11) | GI50 (A549) | Activity [3] | GI50 at 72 h [4] | GI50 at 72 h [5] | Activity [6]
CCOC(=O)C(C)N1C(=O)S/C(=C\c2ccc(O)c(O)c2)C1=O (racemic) | > 5 RU | 286 µM | 25.3 µM | 5.1 µM | 32.5 µM | – | – | – | –
CCOC(=O)CN1C(=O)S/C(=C\c2ccc(O)c(O)c2)C1=O | – | 233 µM | 14.8 µM | 6.4 µM | 42.5 µM | Active | > 100 µM | > 100 µM | –
CCOC(=O)C(CC)N1C(=O)S/C(=C\c2ccc(O)c(O)c2)C1=O (racemic) | > 5 RU | – | 11.7 µM | 5.13 µM | 29.3 µM | – | – | – | –
O=C(CN1C(=O)S/C(=C\c2cc(Cl)c(O)c(Cl)c2)C1=O)N1CCOCC1 | – | – | > 100 µM | > 100 µM | > 100 µM | – | – | – | inactive
O=C(CN1C(=O)S/C(=C\c2ccc(O)c(O)c2)C1=O)N1CCOCC1 | > 5 RU | 152 µM | 33.1 µM | 24.8 µM | 49.4 µM | – | – | – | –
CCOC(=O)C(C)N1C(=O)S/C(=C\c2ccc3[nH]ncc3c2)C1=O (racemic) | < 5 RU | – | 28.3 µM | 50.5 µM | 68 µM | – | – | – | –
CCOC(=O)CN1C(=O)SC(Cc2ccc(O)c(O)c2)C1=O (stereo unspecified) | – | – | 49 µM | 27.6 µM | > 100 µM | – | – | – | inactive
CCOC(=O)CN1C(=O)S/C(=C\c2ccc3c(c2)OCCO3)C1=O | – | – | > 100 µM | > 100 µM | > 100 µM | – | – | – | inactive
CC(C(=O)N1CCOCC1)N1C(=O)S/C(=C\c2ccc(O)c(O)c2)C1=O (racemic) | – | – | 48.7 µM | 14.1 µM | 47.9 µM | – | – | – | inactive
O=C(CN1C(=O)S/C(=C\c2ccc(O)c(O)c2)C1=O)OCc1ccccc1 | – | – | – | – | – | – | – | – | inactive
CC(C(=O)N1CC2(COC2)C1)N1C(=O)S/C(=C\c2ccc(O)c(O)c2)C1=O (racemic) | – | – | > 100 µM | > 100 µM | > 100 µM | – | – | – | inactive
CCOC(=O)C(C)N1C(=O)S/C(=C\c2ccc(O)nc2)C1=O (racemic) | – | – | > 100 µM | > 100 µM | > 100 µM | – | – | – | inactive
CCOC(=O)C(C)N1C(=O)S/C(=C\c2cc(F)c(O)c(F)c2)C1=O (racemic) | – | – | > 100 µM | > 100 µM | > 100 µM | – | – | – | inactive
CCOC(=O)C(C)N1C(=O)S/C(=C\c2ccc3c(c2)NC(=O)CO3)C1=O (racemic) | – | – | 40.7 µM | 28.1 µM | > 100 µM | – | – | – | inactive
CCOC(=O)C(C1CC1)N1C(=O)S/C(=C\c2ccc(O)c(O)c2)C1=O (racemic) | > 5 RU | 204 µM | 15.5 µM | 6.83 µM | 28.1 µM | – | – | – | –
CCOC(=O)C(C)N1C(=O)S/C(=C\c2ccc(F)c(O)c2)C1=O (racemic) | – | – | > 100 µM | > 100 µM | > 100 µM | – | – | – | inactive
CCOCCN1C(=O)S/C(=C\c2ccc(O)c(O)c2)C1=O | – | – | 17.8 µM | 6.1 µM | 34.3 µM | – | – | – | inactive
CCOC(=O)C(C)N1C(=O)S/C(=C\c2ccc3[nH]cnc3c2)C1=O (racemic) | > 5 RU | 198 µM | 42.5 µM | > 100 µM | > 100 µM | – | – | – | –
CCNC(=O)C(C)N1C(=O)S/C(=C\c2ccc(O)c(O)c2)C1=O (racemic) | – | – | 53.1 µM | 24.8 µM | 70.9 µM | – | – | – | inactive
CCOC(=O)CN1C(=O)S/C(=C(/C)c2ccc(O)c(O)c2)C1=O | – | – | 6.4 µM | 7.25 µM | 44.2 µM | – | – | – | inactive
CCOC(=O)CN1C(=O)S/C(=C\c2ccc(O)c(F)c2)C1=O | – | – | 58.3 µM | > 100 µM | > 100 µM | – | – | – | inactive
CCOC(=O)CN1C(=O)S/C(=C\c2ccc(F)cc2)C1=O | – | – | 34.7 µM | > 100 µM | > 100 µM | – | – | – | inactive

SMILES | Activity [1] | Kd [2] | GI50 (HD-MB03) | GI50 (RS4-11) | GI50 (A549) | Activity [3] | GI50 at 72 h [4] | GI50 at 72 h [5] | Activity [6]
CCOC(=O)CN1C(=O)S/C(=C\c2cccc(O)c2)C1=O | – | – | 40.7 µM | 55 µM | > 100 µM | – | – | – | inactive
CCOC(=O)C(C)N1C(=O)S/C(=C\c2ccc(NS(C)(=O)=O)cc2)C1=O (racemic) | – | – | 17.6 µM | 50.3 µM | > 100 µM | – | – | – | –
CC(C(=O)N1CCOCC1)N1C(=O)S/C(=C\c2ccc(N3CCOCC3)cc2)C1=O (racemic) | < 5 RU | – | > 100 µM | > 100 µM | > 100 µM | – | – | – | –
CCOC(=O)CN1C(=O)S/C(=C\c2ccc(Cl)c(Cl)c2)C1=O | – | – | > 100 µM | > 100 µM | > 100 µM | – | – | – | inactive
CCOC(=O)C(C)N1C(=O)/C(=C/c2ccc(O)c(O)c2)N(C)C1=O (stereo unspecified) | – | – | 53.3 µM | 17.8 µM | 52.6 µM | – | – | – | inactive
CCOC(=O)CN1C(=O)S/C(=C\c2ccc(OC)nc2)C1=O | – | – | 41.1 µM | > 100 µM | > 100 µM | – | – | – | inactive
CCOC(=O)Cc1csc(Oc2ccc(O)cc2)n1 | < 5 RU | – | > 100 µM | > 100 µM | > 100 µM | – | – | – | –
CN(C)C(=O)CN1C(=O)S/C(=C\c2ccc(O)c(O)c2)C1=O | – | – | 36.4 µM | 25.6 µM | 48.3 µM | – | – | – | inactive
CCOC(=O)C(C)N1C(=O)N/C(=C\c2ccc(O)c(O)c2)C1=O (racemic) | – | – | 16.9 µM | 11.9 µM | 54.1 µM | – | – | – | inactive
CS(=O)(=O)Nc1ccc(/C=C2\SC(=O)N(CC(=O)N3CCOCC3)C2=O)cc1 | – | – | 47.4 µM | 12.4 µM | 47.7 µM | – | – | – | inactive
CCOC(=O)C(C)N1C(=O)S/C(=C\c2ccc3cn[nH]c3c2)C1=O (racemic) | < 5 RU | – | 26.3 µM | 17.8 µM | 57.5 µM | – | – | – | –
O=C(O)CN1C(=O)S/C(=C\c2ccc(O)c(O)c2)C1=O | – | – | > 100 µM | > 100 µM | > 100 µM | – | – | – | inactive
CC(C(=O)N1CCC2(CC1)OCCO2)N1C(=O)S/C(=C\c2ccc(O)c(O)c2)C1=O (racemic) | < 5 RU | – | 31.4 µM | 13.4 µM | 44.1 µM | – | – | – | –
CCOC(=O)C(C)N1C(=O)S/C(=C\c2cc(Cl)c(O)c(Cl)c2)C1=O (racemic) | < 5 RU | – | 45.6 µM | 47.2 µM | 72.5 µM | – | – | – | –
CC(C(=O)N1CCCCC1)N1C(=O)S/C(=C\c2ccc(O)c(O)c2)C1=O (racemic) | > 5 RU | 150 µM | 13.9 µM | 8.6 µM | 29.4 µM | – | – | – | –
CCOC(=O)CN1C(=O)S/C(=C\c2ccc(OC)c(OC)c2)C1=O | – | – | 45 µM | > 100 µM | > 100 µM | – | – | – | inactive
CCOC(=O)C(c1ccccc1)N1C(=O)S/C(=C\c2ccc(O)c(O)c2)C1=O (racemic) | > 5 RU | 366 µM | 17.6 µM | 9.53 µM | 33.3 µM | – | – | – | –
CC(C(=O)N1CCOCC1)N1C(=O)S/C(=C\c2ccc(N3CCCC3)cc2)C1=O (racemic) | < 5 RU | – | 7.4 µM | 5.2 µM | 69 µM | – | – | – | –
CCOC(=O)C(C)N1C(=O)S/C(=C\c2ccc(O)c(Cl)c2)C1=O (racemic) | – | – | 26.5 µM | 38.1 µM | 49.4 µM | – | – | – | inactive
O=C1OCCC1N1C(=O)S/C(=C\c2ccc(O)c(O)c2)C1=O (stereo unspecified) | < 5 RU | – | 20.7 µM | 18.1 µM | 50.2 µM | – | – | – | –
CCOC(=O)CN1C(=O)S/C(=C\c2ccc(O)cc2)C1=O | – | – | 29.5 µM | > 100 µM | > 100 µM | – | – | – | inactive
CCOC(=O)C(C)N1C(=O)S/C(=C\c2ccc(Cl)c(O)c2)C1=O (racemic) | < 5 RU | – | 5.26 µM | 60.6 µM | > 100 µM | – | – | – | –

From ChEMBL document CHEMBL5335790, “Design, synthesis and biological evaluation of novel 2,4-thiazolidinedione derivatives able to target the human BAG3 protein” (Eur J Med Chem, 2023)
